# Target: Procathepsin L (Homo sapiens, UniProt P07711)
# Assay: Inhibition of human recombinant Cathepsin L assessed remaining activity using Z-FR-AMC as substrate incubated for 30 mins by fluorometric assay
# Method in brief: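 Recombinant human cathepsins: L, B, V and K at 1.11 nM, S at 4.44 nM. Each was preincubated 30 min at 25 °C with 3333 to 0.006 nM compound. Z-FR-AMC was added at 40 μM final. AMC release rate over 0–30 min was compared with DMSO (ex/em 360/460). IC50 from four technical replicates.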
# Chain of Procathepsin L (P07711 whole entry): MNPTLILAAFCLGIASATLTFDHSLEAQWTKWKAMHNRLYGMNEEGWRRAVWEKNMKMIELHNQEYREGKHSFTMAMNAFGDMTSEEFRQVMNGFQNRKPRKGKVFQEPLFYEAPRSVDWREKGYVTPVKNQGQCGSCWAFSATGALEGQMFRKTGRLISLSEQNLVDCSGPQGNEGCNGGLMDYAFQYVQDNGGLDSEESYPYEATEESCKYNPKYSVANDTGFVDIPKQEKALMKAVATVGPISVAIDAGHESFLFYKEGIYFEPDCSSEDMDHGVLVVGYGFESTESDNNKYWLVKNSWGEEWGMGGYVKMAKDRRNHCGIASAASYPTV
compound,measurement,value
COC1=CC(=O)N(C(=O)/C=C/[C@H](C)NC(=O)[C@H](CCc2ccccc2)NC(=O)[C@H](CC2CCCCC2)NC(=O)[C@H](C(C)C)N(C)C)[C@H]1Cc1c[nH]c2ccccc12,IC50,6 pM

# From BindingDB's records for PubMed 34730959 (The University of Sydney, 2022)
